Activity calls are given as the source filed them.
Key:
Type in all cases: functional, organism-based
Pseudomonas aeruginosa = assay: Antibacterial activity against Pseudomonas aeruginosa at 1 mM by almar blue dye reduction assay
Outline: (§1)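 Single-point primary screen at 1 mM using Alamar Blue dye reduction as the growth read-out.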

Candida albicans = assay: Antifungal activity against Candida albicans at 1 mM by almar blue dye reduction assay; outline: as §1
Cryptococcus neoformans = assay: Antifungal activity against Cryptococcus neoformans at 1 mM by almar blue dye reduction assay; outline: as §1
Bacillus subtilis = assay: Antibacterial activity against Bacillus subtilis at 1 mM by almar blue dye reduction assay; outline: as §1
Bacillus anthracis = assay: Antibacterial activity against Bacillus anthracis at 1mM by almar blue dye reduction assay
Staphylococcus aureus = assay: Antibacterial activity against Staphylococcus aureus at 1 mM by almar blue dye reduction assay; outline: as §1
Bacillus cereus = assay: Antibacterial activity against Bacillus cereus at 1 mM by almar blue dye reduction assay; outline: as §1
Escherichia coli = assay: Antibacterial activity against Escherichia coli at 1 mM by almar blue dye reduction assay; outline: as §1
Saccharomyces cerevisiae = assay: Antifungal activity against Saccharomyces cerevisiae at 1 mM by almar blue dye reduction assay; outline: as §1

Measured: Activity

CCCNC(=O)NCC#Cc1cn([C@H](C)CC2CCC([C@@H](C)C(=O)N3CCN(CC4CCCO4)CC3)O2)nn1 (single isomer, unassigned)
inactive: all assays above

CCC(=O)OCC#Cc1cn([C@H](C)CC2CCC([C@@H](C)C(=O)N3CCCC3)O2)nn1 (single isomer, unassigned)
inactive: all assays above

C[C@H](C[C@@H]1CC[C@H]([C@@H](C)C(=O)N2CCN(CC3CCCO3)CC2)O1)n1cc(C#CCc2ccccc2)nn1 (stereo partly drawn)
inactive: all assays above

Cc1cccc(NC(=O)OCC#Cc2cn([C@H](C)CC3CCC([C@@H](C)C(=O)NC(C)C)O3)nn2)c1 (single isomer, unassigned)
inactive: all assays above

CCC(=O)OCC#Cc1cn([C@H](C)CC2CCC([C@@H](C)C(=O)N(C)Cc3ccccc3)O2)nn1 (single isomer, unassigned)
inactive: all assays above

CCC(=O)OCC#Cc1cn([C@H](C)CC2CCC([C@@H](C)C(=O)N3CCN(CC4CCCO4)CC3)O2)nn1 (single isomer, unassigned)
inactive: all assays above

CC(C)NC(=O)[C@H](C)[C@H]1CC[C@@H](C[C@@H](C)n2cc(C#CCOc3cccc(-c4ccccc4)c3)nn2)O1
inactive: all assays above

From ChEMBL document CHEMBL1155099, “Natural products in parallel synthesis: triazole libraries of nonactic acid” (2008)
